Bioassay records as filed in PubChem.
Shown are actives, neighbours in structure and some others; about 2.2% of the full set was active somewhere.
CD11b adhes enh: enhancers of CD11b/CD18 adhesion to fibrinogen, primary screen, K562 cells, luminescence; ATPlite luminescence; activation, % at 10 µM; 93,000 compounds, 0.07% hits;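 active means 10 µM primary screen giving 50% or more activity, confirmed by 40% or more on retest at that dose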
CD11b adhes inh: inhibitors of CD11b/CD18 adhesion to fibrinogen, primary screen, K562 cells, luminescence. Integrin beta-2 (Homo sapiens) + Integrin alpha-M (Homo sapiens), P05107+P11215. AID 1497, 2009. ATPlite luminescence; Mn2+ added to activate the integrin. inhibition, % at 10 µM. 93,000 compounds, 0.54% hits;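 active means primary inhibition of 50% or more at 10 µM, then 40% or more on retest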
RORa activator: activators of orphan receptor RORA, primary screen, cell-based, luminescence; 65,000 compounds, 1.5% hits; activation, % at 10 µM; CHO-K1 Gal4-RORA LBD luciferase reporter; percent increase over mock-subtracted basal signal; Nuclear receptor ROR-alpha (Homo sapiens), P35398;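 active means activation above the mean of all tested compounds plus 3 SD, cut at about 49% in these data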;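 further: 0% = DMSO-treated RORA cells and 100% = added signal equal to DMSO minus mock-transfected cells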
SF1 activator: activators of human SF-1, primary screen, cell-based, CHO-K1, Gal4-SF-1 LBD, luciferase luminescence; activation, % at 10 µM; CHO-K1 Gal4-SF-1 LBD luciferase reporter; % increase over DMSO SF-1-specific signal; 65,000 compounds, 1.9% hits;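 active means activation above the mean activation of all tested compounds plus 3 SD, cut at about 50% in these data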
Target sequence (Q13285 whole entry, looked up, the tested form may be a part): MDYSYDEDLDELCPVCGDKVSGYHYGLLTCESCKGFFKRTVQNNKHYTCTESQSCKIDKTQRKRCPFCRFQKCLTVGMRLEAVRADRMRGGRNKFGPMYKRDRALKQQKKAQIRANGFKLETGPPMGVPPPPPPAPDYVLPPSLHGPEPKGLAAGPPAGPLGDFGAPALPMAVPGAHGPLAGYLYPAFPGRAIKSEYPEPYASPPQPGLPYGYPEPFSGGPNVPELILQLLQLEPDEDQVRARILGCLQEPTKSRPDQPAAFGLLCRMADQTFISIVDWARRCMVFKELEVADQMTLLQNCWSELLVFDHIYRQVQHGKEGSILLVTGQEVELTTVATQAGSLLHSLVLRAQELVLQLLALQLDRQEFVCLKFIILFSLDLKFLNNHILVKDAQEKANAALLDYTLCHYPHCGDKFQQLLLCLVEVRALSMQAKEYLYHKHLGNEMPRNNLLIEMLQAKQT
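Material: Transient Gal4-SF-1 LBD reporter, CHO-K1 | Input: 4,000 cells/well | Dosing: One dose, 10 µM compound, 1% DMSO | Incubation: 20 h compound treatment, 37 °C | Detection: SteadyLite luciferase luminescence | Evaluation: Percent activation relative to DMSO median and mock-transfected background | Benchmarks: DMSO-treated SF-1-transfected cells as negative, DMSO-treated mock-transfected cells lacking SF-1 as background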
Calb biofilm kill: clotrimazole potentiators killing Candida biofilms, primary screen, with clotrimazole, Alamar Blue. inhibition, % at 6 µM. C. albicans biofilm + clotrimazole. 85,000 compounds, 0.14% hits. AID 834, 2007;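 active means inhibition above 20%; inactive means inhibition below 20%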;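 further: preformed 24 hr biofilms exposed to compound for 48 hr; 0% = biofilm without compound and 100% = blank killed by clotrimazole plus chlorhexidine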
MT1-MMP txn act: MT1-MMP promoter reporter activation – cell-based, luciferase luminescence, primary screen. 86,000 compounds, 0.16% hits. AID 750, 2007. HT1080 MT1-MMP promoter luciferase reporter, overnight; active compounds read high. activation factor at 10 µM;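 active means activation factor of at least 2 for MT1-MMP transcription at 10 µM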
* = called active by the depositor.

Screening COc1ccc(N=CC2=C(O)CC(C)(C)CC2=O)cc1 returned CD11b adhes enh -2, CD11b adhes inh -22, RORa activator 45, SF1 activator 87*, Calb biofilm kill 6 and MT1-MMP txn act 1.3.
Clc1ccc(-c2cn3c(n2)CCC3)cc1 was read as CD11b adhes enh 4, CD11b adhes inh 5, RORa activator 22, SF1 activator 72*, Calb biofilm kill -1 and MT1-MMP txn act 1.7.
For COC(=O)C1=C(C)N(CCCC(=O)O)C(=O)NC1c1cccc(Cl)c1Cl (stereo not given) the results were MT1-MMP txn act 1.2.
For O=C(c1ccc(Cl)cc1)N1CCC(O)(CSc2ccc(Cl)cc2Cl)CC1 the results were CD11b adhes enh -8 and CD11b adhes inh 66.
O=C(CN1CCOCC1)Nc1ccc(-c2nc3ccccc3[nH]2)cc1 was read as CD11b adhes enh -1, CD11b adhes inh 12, RORa activator 38 and SF1 activator 52*.
O=C(c1ccco1)N1CCN(c2ccc(Cl)cc2)CC1 was read as RORa activator 98*, SF1 activator 46, Calb biofilm kill 2 and MT1-MMP txn act 1.6.
`CC(C)C1N=C(c2ccc3c(c2)OCO3)CC(c2ccccc2O)N1` (stereo not given) gave CD11b adhes enh 4, CD11b adhes inh 6, Calb biofilm kill 7 and MT1-MMP txn act 2*.
For O=C1NC(c2ccncc2)Nc2ccccc21 (stereo not given) the results were CD11b adhes enh 2, CD11b adhes inh 4, RORa activator -29, SF1 activator -13, Calb biofilm kill -3 and MT1-MMP txn act 1.1.
Screening O=C(NC1=NCCS1)Nc1ccccc1 returned RORa activator 44, SF1 activator 86*, Calb biofilm kill 1 and MT1-MMP txn act 1.2.
`Nc1c(C(=O)NC2CCCC2)sc2nc(-c3cccs3)ccc12` gave CD11b adhes enh 93, CD11b adhes inh 7, RORa activator 20, SF1 activator 60* and MT1-MMP txn act 1.
`CC(=O)N1C2(C=CC1(C)C(=O)NCc1cc(F)cc(C(F)(F)F)c1)CCCCC2` (stereo not given) gave MT1-MMP txn act 1.1.
For O=C(Nc1nnc(C23CC4CC(CC(C4)C2)C3)s1)c1ccco1 the results were CD11b adhes enh 6, CD11b adhes inh -15, RORa activator 91*, SF1 activator 21, Calb biofilm kill 2 and MT1-MMP txn act 2*.
CCn1cc(CNC(=O)/C=C/c2ccc([N+](=O)[O-])cc2)cn1 was read as CD11b adhes enh 3 and CD11b adhes inh -13.
`O=C1c2ccccc2S(=O)(=O)N1Cc1nc2ccccc2s1` gave CD11b adhes enh -2, CD11b adhes inh -15, RORa activator -54 and SF1 activator -43.
Cc1ccc2[nH]c3c(c2c1)CCC3=O was read as CD11b adhes enh -3, CD11b adhes inh -14, RORa activator -3, SF1 activator -4, Calb biofilm kill 5 and MT1-MMP txn act 1.1.
For Cc1cccc2sc(NC(=O)CSc3nc4ccccc4o3)nc12 the results were CD11b adhes enh 3, CD11b adhes inh 13, Calb biofilm kill 52* and MT1-MMP txn act 1.2.
For COC(=O)c1cccc(C23CC4(C2)[C@H](CN(C)[C@@H]4c2ccccc2)C3c2ccc(Cl)nc2)c1 (stereo not given in full) the results were MT1-MMP txn act 1.
For Cn1c(SCCCC(=O)c2ccc(F)cc2)nnc1-c1ccncc1 the results were CD11b adhes enh 0, CD11b adhes inh 13, Calb biofilm kill 7 and MT1-MMP txn act 1.3.
`CCCC1(C(=O)OC)C=C2C(=C(C)C(=O)C2C)CN1` (stereo not given) gave MT1-MMP txn act 1.6.
`CCn1c(C)nc2cc(-c3nc4n(n3)Cc3ccccc3-4)ccc21` gave CD11b adhes enh -10, CD11b adhes inh 98*, RORa activator -96, SF1 activator -96, Calb biofilm kill 8 and MT1-MMP txn act 0.
CCOC(=S)SCC(=O)N1CCc2ccccc2C1C1C(=O)CCCC1=O (stereo not given) was read as CD11b adhes enh 5 and CD11b adhes inh -5.
Screening Cc1ccc(-n2[nH]c(C)c(C=Nc3ccc(S(=O)(=O)N4CCOCC4)cc3)c2=O)c(C)c1 returned CD11b adhes enh 0 and CD11b adhes inh -18.
Screening Cn1c(NC(=O)c2cccnc2)nc2ccccc21 returned CD11b adhes enh 1, CD11b adhes inh 5, RORa activator 52*, SF1 activator 52*, Calb biofilm kill 3 and MT1-MMP txn act 1.8.
`CCCC(=O)Nc1ccc(NC(=O)c2cccs2)cn1` gave CD11b adhes enh -1, CD11b adhes inh -18, RORa activator 8, SF1 activator 18, Calb biofilm kill 7 and MT1-MMP txn act 1.3.
Cc1c(C(=O)Nc2ccc(F)cc2)c2ccccn2c1CCc1ccncc1 was read as CD11b adhes enh -2 and CD11b adhes inh 12.
Screening Cc1nc(CC(=O)Nc2nc(C(C)(C)C)cs2)cs1 returned CD11b adhes enh -4, CD11b adhes inh -1, RORa activator -1, SF1 activator 16, Calb biofilm kill 7 and MT1-MMP txn act 1.2.
`O=C(NCCc1ccccc1)c1cc(-c2ccco2)on1` gave RORa activator 69*, SF1 activator 86*, Calb biofilm kill 8 and MT1-MMP txn act 1.5.
Screening Cc1cc(N)c(NC2=CC(=O)CC(C)(C)C2)cc1C returned CD11b adhes enh -4, CD11b adhes inh 28, RORa activator 70*, SF1 activator 9, Calb biofilm kill 0 and MT1-MMP txn act 1.1.
For O=C(c1ccccc1)c1ccc(N2CCCC2)cc1 the results were CD11b adhes enh 0, CD11b adhes inh 0, RORa activator 30, SF1 activator 77*, Calb biofilm kill 4 and MT1-MMP txn act 1.4.
`Cc1nc2cc(NC(=O)N3c4ccccc4CC3C)ccc2o1` (stereo not given) gave CD11b adhes enh 16, CD11b adhes inh -12, RORa activator 41, SF1 activator 79*, Calb biofilm kill 2 and MT1-MMP txn act 1.3.
c1ccc(-c2noc(-c3cccc4ccccc34)n2)cc1 was read as RORa activator 61*, SF1 activator 65*, Calb biofilm kill 2 and MT1-MMP txn act 2*.
For N#CC(c1ccccc1)c1ccc(C(=O)c2ccc(F)cc2)cc1 (stereo not given) the results were CD11b adhes enh -7, CD11b adhes inh 87*, Calb biofilm kill 0 and MT1-MMP txn act 1.1.
